Series [1] concerns the target T1, Angiopoietin-1 receptor (Homo sapiens, UniProt Q02763). In words: Inhibition of recombinant Tie2 expressed in baculovirus-Sf21 system. In short, it runs like this:
(§1)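 Kinase-domain fragments expressed in baculovirus/Sf21 cells. Crude lysates (ice-cold Triton lysis with protease inhibitors, cleared) were diluted 1:200 for Tie-2, 1:400 for KDR and 1:1000 for Flt-1. Reactions ran on synthetic peptide-coated plates in 100 mM Hepes pH 7.4 with 5 µM ATP, 10 mM MnCl2, 0.1 mM vanadate, 0.2 mM DTT and 2.5% final DMSO, at room temperature for 60 min (Tie-2) or 20 min (KDR, Flt-1).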

Series [2] addresses Vascular endothelial growth factor receptor 1 (Homo sapiens, UniProt P17948). In words: Inhibition of recombinant Flt1 expressed in baculovirus-Sf21 system. The essentials: as §1
Series [3] concerns the target Vascular endothelial growth factor receptor 2 (Homo sapiens, UniProt P35968). Description: Inhibition of recombinant KDR expressed in baculovirus-Sf21 system. The essentials: as §1
The target in series [4] is T1, Angiopoietin-1 receptor. In words: Inhibition of human Tie2 autophosphorylation expressed in CHOK1 cells by ELISA. The class given is cell-based, CHO-K1. The essentials: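 CHO-K1 cells stably expressing human Tie-2 were seeded at 6×10^4 cells/well and grown 3 days in DMEM/G418/10% FCS. Compound was added in DMEM with 1% FCS for 45 min at 37 °C. Cells were lysed on ice, and lysate was captured on a human Tie-2 ELISA plate (2 h, room temperature). Phospho-Tie-2 was detected with a rabbit antibody, then anti-rabbit HRP and colour reagent; read at OD450.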

Series [5] in a line: Inhibition of p38.
The subject of a further series is HUVEC. In words: Inhibition of growth factor-stimulated proliferation of HUVEC. The format is functional, cell-based. The note with it: Homo sapiens.
Series [6] in a line: Fraction unbound ligand in mouse. The format is ADME, organism-based. The note with it: in vivo.
A short description of series [7]: Fraction unbound ligand in rat. The class given is ADME.
Series [8] is described as follows: Cmax in mouse at 2 mg/kg by cassette dosing assay. The class given is ADME, organism-based. Also on record: dose 2 mg/kg. The note with it: in vivo.
The subject of the next series is Mus musculus. In words: AUC in mouse at 2 mg/kg by cassette dosing assay. The format is ADME, organism-based, Plasma. Details: dose 2 mg/kg. The note with it: in vivo.
Series [9] in a line: Cmax in mouse at 1 mg/kg, po by cassette dosing assay. The format is ADME, organism-based. Details: dose 1 mg/kg, route oral. The note with it: in vivo.

A value given as a limit tells only on which side of the number the result lay.

This is an account of results in ChEMBL document CHEMBL1156614, “Discovery of imidazole vinyl pyrimidines as a novel class of kinase inhibitors which inhibit Tie-2 and are orally bioavailable” (Bioorg Med Chem Lett, 2008).

Chain of Vascular endothelial growth factor receptor 2 (P35968 whole entry): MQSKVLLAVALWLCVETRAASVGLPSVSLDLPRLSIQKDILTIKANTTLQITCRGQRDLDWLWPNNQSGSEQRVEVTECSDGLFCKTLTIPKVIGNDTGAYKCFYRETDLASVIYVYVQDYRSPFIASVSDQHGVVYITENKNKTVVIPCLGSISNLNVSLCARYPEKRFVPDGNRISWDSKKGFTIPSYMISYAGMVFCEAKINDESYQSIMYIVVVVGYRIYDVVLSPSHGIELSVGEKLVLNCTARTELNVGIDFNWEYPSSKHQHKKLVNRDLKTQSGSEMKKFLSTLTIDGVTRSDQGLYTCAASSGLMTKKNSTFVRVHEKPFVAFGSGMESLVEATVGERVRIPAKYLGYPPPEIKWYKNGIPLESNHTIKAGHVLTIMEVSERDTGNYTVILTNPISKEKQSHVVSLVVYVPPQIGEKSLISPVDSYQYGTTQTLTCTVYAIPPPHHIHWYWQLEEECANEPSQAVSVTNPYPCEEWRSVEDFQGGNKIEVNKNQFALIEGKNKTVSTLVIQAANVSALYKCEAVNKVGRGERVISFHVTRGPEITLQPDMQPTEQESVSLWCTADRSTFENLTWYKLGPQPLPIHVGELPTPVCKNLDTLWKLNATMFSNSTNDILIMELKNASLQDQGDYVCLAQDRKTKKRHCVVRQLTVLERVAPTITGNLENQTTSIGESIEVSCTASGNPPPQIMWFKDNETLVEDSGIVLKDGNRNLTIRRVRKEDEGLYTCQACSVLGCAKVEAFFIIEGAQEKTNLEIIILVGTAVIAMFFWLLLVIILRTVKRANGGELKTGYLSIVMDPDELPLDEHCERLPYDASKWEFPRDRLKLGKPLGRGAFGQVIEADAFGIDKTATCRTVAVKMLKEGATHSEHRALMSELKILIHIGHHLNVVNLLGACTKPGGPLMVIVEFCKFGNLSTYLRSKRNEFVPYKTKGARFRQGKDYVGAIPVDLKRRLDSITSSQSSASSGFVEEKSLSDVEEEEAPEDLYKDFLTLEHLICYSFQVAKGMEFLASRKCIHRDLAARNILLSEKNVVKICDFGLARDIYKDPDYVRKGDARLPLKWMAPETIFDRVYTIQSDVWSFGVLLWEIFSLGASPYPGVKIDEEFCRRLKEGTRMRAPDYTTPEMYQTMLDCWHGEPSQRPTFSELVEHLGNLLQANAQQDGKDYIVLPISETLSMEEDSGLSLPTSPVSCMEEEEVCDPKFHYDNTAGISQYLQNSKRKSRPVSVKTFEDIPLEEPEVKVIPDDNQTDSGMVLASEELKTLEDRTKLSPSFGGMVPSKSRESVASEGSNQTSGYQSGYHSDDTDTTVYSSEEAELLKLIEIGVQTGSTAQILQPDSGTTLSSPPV
T1 sequence (Q02763 whole entry, the tested form may be a part): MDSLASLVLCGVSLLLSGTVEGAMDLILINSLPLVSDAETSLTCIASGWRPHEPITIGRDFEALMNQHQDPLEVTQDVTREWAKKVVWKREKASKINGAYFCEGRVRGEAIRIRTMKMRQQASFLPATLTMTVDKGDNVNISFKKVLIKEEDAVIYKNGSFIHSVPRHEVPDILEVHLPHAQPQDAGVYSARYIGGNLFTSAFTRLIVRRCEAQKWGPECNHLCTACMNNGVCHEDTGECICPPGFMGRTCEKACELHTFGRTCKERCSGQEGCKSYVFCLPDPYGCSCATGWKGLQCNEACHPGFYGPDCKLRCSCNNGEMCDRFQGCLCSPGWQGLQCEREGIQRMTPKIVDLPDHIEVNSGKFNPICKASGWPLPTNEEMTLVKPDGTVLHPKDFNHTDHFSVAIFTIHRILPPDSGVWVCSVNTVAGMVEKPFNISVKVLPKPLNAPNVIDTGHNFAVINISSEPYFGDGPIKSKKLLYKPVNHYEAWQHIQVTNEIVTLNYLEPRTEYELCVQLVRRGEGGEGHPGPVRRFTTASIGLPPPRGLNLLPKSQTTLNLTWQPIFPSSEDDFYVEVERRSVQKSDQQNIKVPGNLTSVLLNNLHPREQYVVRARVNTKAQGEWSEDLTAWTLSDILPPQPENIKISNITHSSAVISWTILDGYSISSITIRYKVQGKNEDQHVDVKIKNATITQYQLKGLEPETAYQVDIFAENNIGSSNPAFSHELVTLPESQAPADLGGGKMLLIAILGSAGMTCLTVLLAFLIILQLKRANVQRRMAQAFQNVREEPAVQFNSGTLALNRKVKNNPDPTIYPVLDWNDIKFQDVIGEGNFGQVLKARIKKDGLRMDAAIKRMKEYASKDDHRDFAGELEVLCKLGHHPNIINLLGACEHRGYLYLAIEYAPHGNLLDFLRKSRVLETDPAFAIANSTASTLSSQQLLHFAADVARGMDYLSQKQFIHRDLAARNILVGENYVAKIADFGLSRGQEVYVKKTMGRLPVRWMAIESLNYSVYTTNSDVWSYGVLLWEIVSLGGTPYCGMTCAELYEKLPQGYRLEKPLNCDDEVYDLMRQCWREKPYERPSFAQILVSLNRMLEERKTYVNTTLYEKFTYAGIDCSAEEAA
Chain of Vascular endothelial growth factor receptor 1 (P17948 whole entry): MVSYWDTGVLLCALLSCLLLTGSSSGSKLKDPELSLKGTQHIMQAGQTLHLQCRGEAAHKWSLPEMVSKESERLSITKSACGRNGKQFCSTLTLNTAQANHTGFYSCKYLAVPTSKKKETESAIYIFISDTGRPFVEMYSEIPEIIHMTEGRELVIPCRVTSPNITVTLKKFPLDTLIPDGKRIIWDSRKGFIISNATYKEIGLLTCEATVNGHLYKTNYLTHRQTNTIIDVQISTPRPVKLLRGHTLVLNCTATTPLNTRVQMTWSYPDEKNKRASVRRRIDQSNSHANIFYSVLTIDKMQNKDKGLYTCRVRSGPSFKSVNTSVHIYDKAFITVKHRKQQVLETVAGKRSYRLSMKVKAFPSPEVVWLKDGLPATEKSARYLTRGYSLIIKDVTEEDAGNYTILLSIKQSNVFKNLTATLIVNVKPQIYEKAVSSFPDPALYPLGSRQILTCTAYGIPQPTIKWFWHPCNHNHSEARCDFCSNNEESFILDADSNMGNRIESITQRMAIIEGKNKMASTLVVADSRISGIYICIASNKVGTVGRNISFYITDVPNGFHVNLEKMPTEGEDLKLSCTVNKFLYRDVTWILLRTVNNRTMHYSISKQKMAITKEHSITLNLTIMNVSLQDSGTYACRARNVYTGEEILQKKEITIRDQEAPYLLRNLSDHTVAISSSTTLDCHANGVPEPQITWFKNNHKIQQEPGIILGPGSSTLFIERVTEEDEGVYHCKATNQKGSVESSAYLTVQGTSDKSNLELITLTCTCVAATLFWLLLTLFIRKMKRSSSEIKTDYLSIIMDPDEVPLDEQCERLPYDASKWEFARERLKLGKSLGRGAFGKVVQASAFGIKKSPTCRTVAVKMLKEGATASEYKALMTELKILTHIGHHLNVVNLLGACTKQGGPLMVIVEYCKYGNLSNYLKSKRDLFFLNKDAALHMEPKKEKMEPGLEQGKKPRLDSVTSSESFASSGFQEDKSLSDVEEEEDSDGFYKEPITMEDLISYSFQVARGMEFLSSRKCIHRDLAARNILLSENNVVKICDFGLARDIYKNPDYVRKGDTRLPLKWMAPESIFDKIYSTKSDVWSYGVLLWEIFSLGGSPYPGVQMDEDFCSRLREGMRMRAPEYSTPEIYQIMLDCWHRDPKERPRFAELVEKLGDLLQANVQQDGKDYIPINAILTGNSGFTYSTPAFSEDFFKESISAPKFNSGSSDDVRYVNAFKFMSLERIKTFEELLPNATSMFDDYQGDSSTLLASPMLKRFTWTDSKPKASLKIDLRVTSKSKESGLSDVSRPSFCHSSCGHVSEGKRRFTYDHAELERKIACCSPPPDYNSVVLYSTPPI

What is called IC50 is the concentration needed to halve the response being measured. Regarding `Cn1c(-c2ccccc2)c(/C=C/c2ccnc(N)n2)c2ccccc21`, the IC50 at Angiopoietin-1 receptor [1] amounted to 83 µM.

Take `Nc1nccc(/C=C/c2c(-c3ccccc3)ncn2Cc2ccccc2)n1`: the IC50 on Angiopoietin-1 receptor [1] stood at 2.8 µM; in series [2], 31 µM; in series [3], 7 µM.

`Cc1nc2sccn2c1/C=C/c1ccnc(N)n1`: the IC50 at Angiopoietin-1 receptor [1] is greater than 100 µM; in series [2] it was greater than 100 µM; in [3], 70 µM.

`C(=C\c1c(-c2ccccc2)nc2sccn12)/c1ccnc(Nc2ccccc2)n1`: the IC50 at Angiopoietin-1 receptor [1] is 68 µM; in [2], greater than 100 µM; in [3] it was greater than 100 µM.

On to `Cn1cnc(-c2ccccc2)c1CNc1ccnc(N)n1`, for which the IC50 (at Angiopoietin-1 receptor [1]; in series [2]; in series [3]) was greater than 100 µM throughout.

Consider `CNc1nccc(/C=C/c2c(-c3ccccc3)nc3sccn23)n1`, for which the 50% inhibitory concentration (IC50) at Angiopoietin-1 receptor [1] is 14 µM; in [2] it was 84 µM; in series [3], 17 µM.

With `Cn1cnc(-c2ccccc2)c1Nc1ccnc(N)n1`, the half-maximal inhibitory concentration (IC50) (at Angiopoietin-1 receptor [1]; in [2]; in series [3]) was greater than 100 µM throughout.

As for `Cn1cnc(-c2ccccc2)c1C#Cc1ccnc(N)n1`, the IC50 on Angiopoietin-1 receptor [1] worked out at 6.4 µM; in series [2] it was 36 µM; in [3], 2.9 µM.

With `Cn1cnc(-c2ccccc2)c1NCCc1ccnc(N)n1`, the IC50 (on Angiopoietin-1 receptor [1]; in series [2]; in [3]) was greater than 100 µM in each case.

Consider `Nc1nccc(/C=C/c2sccc2-c2ccccc2)n1`, for which the IC50 (at Angiopoietin-1 receptor [1]; in [2]; in [3]) was greater than 100 µM each time.

With `CC(C)(C)C(=O)Nc1nccc(/C=C/c2c(-c3ccccc3)nc3sccn23)n1`, the IC50 amounted to 41 µM at Angiopoietin-1 receptor [1], 96 µM in [2] and 13 µM in series [3].

For the compound `Nc1nccc(/C=C/c2c(-c3ccccc3)nc3ccccn23)n1`, the 50% inhibitory concentration (IC50) on Angiopoietin-1 receptor [1] worked out at 5.6 µM; in series [2], 79 µM; in series [3], 13 µM.

As for `Nc1nccc(/C=C/c2c(Cl)nc3sccn23)n1`, the results for the IC50 (at Angiopoietin-1 receptor [1]; in series [2]; in [3]) were greater than 100 µM, greater than 100 µM and 31 µM, respectively.

Consider `Nc1cc(/C=C/c2c(-c3ccccc3)nc3sccn23)ncn1`, for which the results for the IC50 (on Angiopoietin-1 receptor [1]; in series [2]; in [3]) were 5.2 µM, greater than 100 µM and 35 µM, respectively.

In the case of `Cn1cnc(-c2ccccc2)c1C1CC1c1ccnc(N)n1` (centres undefined), the IC50 (on Angiopoietin-1 receptor [1]; in series [2]; in series [3]) was greater than 100 µM each time.

The term fraction unbound denotes the share of the substance not bound to proteins or other matrix. Read a low fraction unbound as extensive binding. Usually Cmax stands for the highest concentration seen after dosing. What is called AUC is concentration integrated over time. A high value points to more exposure. Take `Cn1cnc(-c2ccccc2)c1/C=C/c1ccnc(N)n1`: the IC50 is 340 nM against Angiopoietin-1 receptor [4]; 12 µM in [5]; greater than 10 µM in the series with HUVEC; 3.8 µM at Angiopoietin-1 receptor [1]; 34 µM in series [2]; 3.2 µM in series [3]. Moreover, the fraction unbound in series [6] came out at 0.125; in series [7], 0.099. For the same compound, the Cmax in series [8] came out at 460 nM. The area under the curve (AUC) in the series on Mus musculus is 0.58 µM·h.

With `Nc1nccc(/C=C/c2ccsc2-c2ccccc2)n1`, the IC50 (at Angiopoietin-1 receptor [1]; in series [2]; in series [3]) was greater than 100 µM throughout.

Regarding `Cn1cnc(/C=C/c2ccnc(N)n2)c1-c1ccccc1`, the IC50 is greater than 100 µM at Angiopoietin-1 receptor [1], greater than 100 µM in series [2] and 7.8 µM in [3].

In the case of `Nc1nccc(/C=C/c2[nH]ncc2-c2ccccc2)n1`, the values for the IC50 (at Angiopoietin-1 receptor [1]; in series [2]; in series [3]) were 64 µM, greater than 100 µM and greater than 100 µM, respectively.

With `Clc1nccc(/C=C/c2c(-c3ccccc3)nc3sccn23)n1`, the IC50 on Angiopoietin-1 receptor [1] is 55 µM; in series [2], 66 µM; in series [3], greater than 100 µM.

On to `Nc1nccc(/C=C/c2c(-c3ccccc3)nc3sccn23)n1`, for which the IC50 worked out at 6 µM at Angiopoietin-1 receptor [1], 30 µM in series [2] and 7 µM in [3]. The compound further yielded a Cmax in series [9] of 290 nM.

For the compound `Nc1ccnc(/C=C/c2c(-c3ccccc3)nc3sccn23)n1`, the IC50 (at Angiopoietin-1 receptor [1]; in series [2]; in [3]) was greater than 100 µM in each case.

Take `C(=C\c1c(-c2ccccc2)nc2sccn12)/c1ccncn1`: the IC50 on Angiopoietin-1 receptor [1] was 27 µM; in series [2] it was greater than 100 µM; in series [3] it was 77 µM.

As to `Nc1nccc(/C=C/c2[nH]cnc2-c2ccccc2)n1`, the IC50 against Angiopoietin-1 receptor [4] worked out at 370 nM; on Angiopoietin-1 receptor [1] it was 8.4 µM; in [2], 68 µM; in [3], 9.8 µM.

As to `Nc1nccc(/C=C/c2c(-c3ccccc3)nc3n2CCS3)n1`, the IC50 at Angiopoietin-1 receptor [1] stood at 2.9 µM; in [2], 23 µM; in series [3], 3.2 µM.

As to `Cn1cnc(-c2ccccc2)c1NC(=O)c1ccnc(N)n1`, the IC50 (at Angiopoietin-1 receptor [1]; in series [2]; in [3]) was greater than 100 µM each time.

For `Cn1cnc(-c2ccccc2)c1C(=O)Nc1ccnc(N)n1`, the IC50 (at Angiopoietin-1 receptor [1]; in series [2]; in series [3]) was greater than 100 µM in each case.

Turning to `Nc1nccc(/C=C/c2c(-c3ccc(F)cc3)nc3sccn23)n1`, on Angiopoietin-1 receptor [1], the IC50 was determined as 13 µM.

As to `CC(=O)Nc1nccc(/C=C/c2c(-c3ccccc3)nc3sccn23)n1`, the IC50 at Angiopoietin-1 receptor [1] is 11 µM; in [2] it was 100 µM; in series [3] it was 4.5 µM.

Consider `Nc1nccc(/C=C/c2c(-c3ccccc3)ncn2CC(=O)O)n1`, for which the IC50 at Angiopoietin-1 receptor [1] was 68 µM.

Regarding `Nc1nccc(/C=C/c2c(-c3ccccc3)ncn2CCN2CCCC2)n1`, the values for the IC50 (on Angiopoietin-1 receptor [1]; in [2]; in [3]) were 21 µM, greater than 100 µM and 32 µM, respectively.

For `CC(Nc1nccc(/C=C/c2c(-c3ccccc3)nc3sccn23)n1)c1ccccc1` (centres undefined), the IC50 (at Angiopoietin-1 receptor [1]; in series [2]; in [3]) was greater than 100 µM in each case.
